From PubChem
Most compounds without a hit are left out; they make up all but 3.1% or so of the library.
KCNK9 block: KCNK9 potassium channel inhibitors, primary screen, HEK293 cells, thallium flux; Potassium channel subfamily K member 9 (Homo sapiens), Q9NPC2; FluxOR thallium flux fluorescence; hits give low values; B-score at 10 µM; 310,000 tested, 1.2% active; AID 488922, 2010;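 active = ratio B-score over 3 SD below the library mean, with starting fluorescence within 5 SD of its mean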;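 note: negative B-score means less thallium flux so channel inhibition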
KCNQ1 block: inhibitors of human KCNQ1 channel, primary screen, cell-based, thallium flux, high-throughput. Potassium voltage-gated channel subfamily KQT member 1 (Homo sapiens), P51787. CHO-K1 KCNQ1, FluxOR thallium flux fluorescence; hits give high values. B-score at 10 µM. 310,000 tested, 1.3% active. AID 2642, 2010;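 active = compounds whose thallium flux B-score, printed positive for inhibition, exceeds three library SD while starting fluorescence stays within three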;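 note: channel opened by potassium depolarization with thallium stimulus after 20 min compound exposure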
KCNQ1 pot: potentiators or activators of KCNQ1 channel, primary screen, cell-based, thallium flux, high-throughput; Potassium voltage-gated channel subfamily KQT member 1 (Homo sapiens), P51787; 310,000 tested, 0.35% active; AID 2648, 2010; B-score at 10 µM; CHO-K1 KCNQ1, thallium flux FluxOR fluorescence; hits give high values;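 active = fluorescence ratio B-score, a plate-corrected score, at least three library SD, with initial intensity B-score within 5 SD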
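Doses: Single concentration per compound, DMSO matched to controls | Test system: KCNQ1-transfected CHO-K1 cells | Timing: 90 min dye loading and 20 min compound exposure, both at room temperature | Measured by: Kinetic FluxOR thallium fluorescence, 10-s 1-Hz baseline, 110-s post-stimulus read | Medium: Assay buffer with matched DMSO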
KCNK3 inh: human KCNK3 channel inhibitors, primary screen, CHO cells, FluxOR thallium flux, B-score; FluxOR fluorescence; hits give low values; 340,000 tested, 0.84% active; B-score at 10 µM;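 active = B-score under library mean minus 4 SD, starting fluorescence ratio at most library mean plus 5 SD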;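 note: more negative B-score means stronger inhibition of thallium flux through KCNK3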
hERG protect: hERG rescue from dofetilide block, primary screen, cell-based, CHO-hERG, FluxOR thallium flux, dofetilide IC70. activation (rescue from dofetilide block), less the hit threshold, % at 10 µM. 310,000 tested, 0.51% active. dofetilide IC70 present. AID 1511, 2009. Voltage-gated inwardly rectifying potassium channel KCNH2 (Homo sapiens), Q12809;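 active = activation above the mean of controls blocked by dofetilide plus 5 SD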;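 note: thallium influx through hERG after potassium depolarization seen as dye fluorescence rise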
Target sequence (Q12809 whole entry, looked up): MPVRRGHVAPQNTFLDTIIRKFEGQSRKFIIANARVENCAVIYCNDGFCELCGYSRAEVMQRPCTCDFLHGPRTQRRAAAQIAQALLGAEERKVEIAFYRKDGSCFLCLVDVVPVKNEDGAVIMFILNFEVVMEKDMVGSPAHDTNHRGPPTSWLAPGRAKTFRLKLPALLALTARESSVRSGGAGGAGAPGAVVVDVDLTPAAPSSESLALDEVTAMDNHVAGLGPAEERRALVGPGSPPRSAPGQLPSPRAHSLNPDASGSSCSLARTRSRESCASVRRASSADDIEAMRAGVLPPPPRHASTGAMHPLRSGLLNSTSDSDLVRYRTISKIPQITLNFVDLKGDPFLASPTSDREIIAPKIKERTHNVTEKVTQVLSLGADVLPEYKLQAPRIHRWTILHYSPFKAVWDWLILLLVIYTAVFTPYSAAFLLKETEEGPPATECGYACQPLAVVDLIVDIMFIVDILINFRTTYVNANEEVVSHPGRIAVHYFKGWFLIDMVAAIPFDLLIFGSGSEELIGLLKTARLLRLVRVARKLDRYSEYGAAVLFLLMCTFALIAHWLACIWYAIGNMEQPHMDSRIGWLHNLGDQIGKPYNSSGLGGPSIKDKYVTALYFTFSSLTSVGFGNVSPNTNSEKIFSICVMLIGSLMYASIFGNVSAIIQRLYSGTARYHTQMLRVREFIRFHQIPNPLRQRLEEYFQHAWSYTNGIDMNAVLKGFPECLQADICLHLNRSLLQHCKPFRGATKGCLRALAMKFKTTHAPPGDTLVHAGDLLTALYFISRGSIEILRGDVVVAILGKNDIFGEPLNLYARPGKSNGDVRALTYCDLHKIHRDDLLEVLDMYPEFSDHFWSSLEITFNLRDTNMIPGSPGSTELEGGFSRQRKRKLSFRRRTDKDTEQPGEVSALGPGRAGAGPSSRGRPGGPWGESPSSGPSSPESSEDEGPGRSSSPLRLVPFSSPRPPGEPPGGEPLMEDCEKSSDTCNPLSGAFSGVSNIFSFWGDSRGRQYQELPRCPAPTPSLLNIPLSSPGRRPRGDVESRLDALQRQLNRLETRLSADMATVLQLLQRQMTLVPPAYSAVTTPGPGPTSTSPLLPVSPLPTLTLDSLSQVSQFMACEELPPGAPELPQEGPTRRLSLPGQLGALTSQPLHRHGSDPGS
KCNK3 inh conf: retest of human KCNK3 channel inhibitors, confirmation, CHO cells, FluxOR thallium flux, triplicate | FluxOR fluorescence; 0% buffer, 100% carvedilol maximal block | shares compounds with KCNK3 inh | 2,400 tested, 99% active | ratio percent of control, % at 10 µM;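 active = ratio percent of control, averaged over triplicates, above buffer control mean plus 5 SD, cut at about 64% in these data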;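 note: ratio is the fluorescence rise from min to max over baseline after thallium stimulus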
KCNK3 uninduced: thallium flux inhibition in non-induced cells, primary screen, counter-screen for KCNK3 inhibitor project, cell-based, non-induced KCNK3 line, FluxOR thallium, triplicate | shares compounds with KCNK3 inh | non-induced KCNK3 parental cells; hits give low values | 2,400 tested, 40% active | AID 651747, 2012 | thallium flux ratio (lower = more inhibition) at 10 µM;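 active = thallium flux ratio, averaged over three wells, more than 5 SD below the buffer control mean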;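 note: host cells are CHO cells without KCNK3 induction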
Large screens that a line does not name were inactive (follow-up assays come after a bar, where shown).

Cc1ccccc1C(=O)c1cccn1CC(=O)NCCCc1ccccc1	none
Oc1ccccc1/C=N/c1c(-c2ccco2)nc2ccccn12	KCNK3 inh -9.7 | KCNK3 inh conf 95 | KCNK3 uninduced inactive
COc1ccc(Cl)c2sc(N3CCN(C(=O)c4ccco4)CC3)nc12	KCNK3 inh -10 | KCNK3 inh conf 86 | KCNK3 uninduced inactive
CCCn1c(C2CCCN2c2nc(-c3cccc(Br)c3)cs2)nc2cc(Cl)c(Cl)cc21 (stereo not drawn)	none
Cc1nc2cc(-c3ccccc3)nn2c(N)c1-c1ccccc1	none (no result: KCNK9 block, KCNQ1 block, KCNQ1 pot, hERG protect)
CC(OC(=O)Cc1c(F)cccc1Cl)C(=O)NC1CCCCC1C (stereo not drawn)	none (no result: KCNK9 block, KCNQ1 block, KCNQ1 pot, hERG protect)
O=C(Nc1ccccc1)c1sccc1Oc1ccc([N+](=O)[O-])cc1F	KCNK3 inh -9 | KCNK3 inh conf 113 | KCNK3 uninduced inactive
COc1ccc(CC(=O)Nc2nnc(C(C)C)s2)cc1OC	none
O=S(=O)(NCC(c1ccco1)N1CCc2ccccc2C1)c1ccc(Br)cc1 (stereo not drawn)	KCNK3 inh -8.74 | KCNK3 inh conf 113.7 | KCNK3 uninduced inactive
CCCSc1nc(N2CCOCC2)c2c(c1C#N)CC(C)(C)SC2	KCNK3 inh -9.5 | KCNK3 inh conf 128 | KCNK3 uninduced 0.12
O=C1CCC(C(=O)OC(C(=O)c2c[nH]c3ccccc23)c2ccccc2)=NN1 (stereo not drawn)	KCNK9 block -8.74 | KCNK3 inh conf 111.3 | KCNK3 uninduced inactive
O=C(NCCc1cn2ccccc2n1)c1cc(COc2ccc3ncccc3c2)on1	KCNK3 inh -14 | KCNK3 inh conf 130 | KCNK3 uninduced inactive
CCOc1ccccc1C(=O)NCCCCNC(=O)c1ccccc1OCC	KCNK3 inh -9.8 | KCNK3 inh conf 94 | KCNK3 uninduced inactive
Cc1cc(NC(=O)CSc2ncnc3c2cnn3-c2cccc(Cl)c2)no1	none
CCOc1cccc(OCCOc2ccccc2[N+](=O)[O-])c1	KCNK9 block -7.2, KCNK3 inh -8.7 | KCNK3 inh conf 110 | KCNK3 uninduced inactive
CCOc1ccccc1C(=O)NC(C)c1ccc2c(c1)OCO2 (stereo not drawn)	none
CC1=C(C(=O)OC(C)C)C(c2cn(-c3ccccc3)nc2-c2cccs2)NC(=O)N1 (stereo not drawn)	KCNK3 inh -9.45 | KCNK3 inh conf 87.0 | KCNK3 uninduced inactive
COc1ccc(C(=O)Nc2c(N)nc(SCC(=O)c3ccccc3)[nH]c2=O)cc1	none
COc1ccc(/C=N/NC(=O)c2cccc(NC(=O)c3ccccc3Cl)c2)cc1	none
O=C(N1CCCC1)C12CC3CCC(CC(C3)C1)C2	KCNK3 inh -12 | KCNK3 inh conf 86 | KCNK3 uninduced inactive
COc1ccc(CC(=O)OCC(=O)NCc2ccccc2Cl)cc1OC	none
COc1cccc(NC(=O)CN(C)C(=O)c2cc(-c3ccccc3)nc3ccccc23)c1	none
COc1ccc(NC(C)=O)cc1S(=O)(=O)N1CCn2cccc2C1C (stereo not drawn)	none (no result: KCNK9 block, KCNQ1 block, KCNQ1 pot, hERG protect)
COC(=O)C1CCN(c2nc3ccccc3nc2C(C#N)C(=O)OCC(C)C)CC1 (stereo not drawn)	KCNK9 block -6.8 | KCNK3 inh conf 117 | KCNK3 uninduced 0.15
Cc1nonc1C1CCCN1Cc1cn[nH]c1-c1ccc(-c2ccccc2)cc1 (stereo not drawn)	KCNK9 block -7, KCNK3 inh -8.9 | KCNK3 inh conf 102 | KCNK3 uninduced inactive
CCc1cc(CN2CCOCC2)c(NC(=O)c2ccccc2)s1	KCNK3 inh -9.27 | KCNK3 inh conf 102.0 | KCNK3 uninduced inactive
O=C(CCC(=O)Nc1nnc(C2CCCCC2)s1)Nc1ccccc1	none
Cc1ccc(C(=O)Nc2cccc3cccnc23)cc1C	KCNK3 inh -9.9 | KCNK3 inh conf 95 | KCNK3 uninduced inactive
COc1ccc(NS(=O)(=O)c2cccc(C(=O)NNC(=O)c3cncc(Br)c3)c2)cc1	none
CCC(C)(C)n1nnnc1C(c1cc(OC)ccc1OC)N1CCN(Cc2ccccc2)CC1 (stereo not drawn)	KCNK9 block -7.6, KCNK3 inh -11 | KCNK3 inh conf 107 | KCNK3 uninduced inactive
Cc1ccc(Nc2c(-c3ccccc3O)nc3cnccn23)cc1	KCNK3 inh -9.2 | KCNK3 inh conf 115 | KCNK3 uninduced 0.13
Cc1ccsc1C(=O)NCCC(c1ccccc1)c1ccccc1	KCNK3 inh -9.05 | KCNK3 inh conf 105.3 | KCNK3 uninduced inactive
Clc1ccc(-c2nc3ccccn3c2CN2CCOCC2)cc1	none
CC1CCN(C(=O)Nc2cccc(NC(=O)N3CCC(C)CC3)c2)CC1	KCNK3 inh -9 | KCNK3 inh conf 112 | KCNK3 uninduced inactive
CC(C)=CC(=O)N1CCCC(N2CCN(c3ccc(F)cc3)CC2)C1 (stereo not drawn)	none
CN(Cc1ccc(F)cc1)C(=O)c1ccc(NS(=O)(=O)c2ccccc2)cc1	none
COc1ccc(OC)c(C(c2nnnn2Cc2ccccc2)N2CCN(C)CC2)c1 (stereo not drawn)	none
CC(C)(C)Nc1nc(SCc2ccccc2)nc(N2CCOCC2)n1	KCNK3 inh -9.36 | KCNK3 inh conf 103.3 | KCNK3 uninduced 0.159
CCCN1C(=O)/C(=C/c2ccc(C)s2)SC1=Nc1ccc(OC)cc1	KCNK3 inh -9 | KCNK3 inh conf 114 | KCNK3 uninduced inactive
N#Cc1c(Cl)nc(N/N=C/c2ccccc2)c(Cl)c1Cl	none
Cc1ccc(NC(=O)CCNS(=O)(=O)c2ccc3[nH]c(=O)oc3c2)c(Cl)c1	none
Cc1onc(-c2c(F)cccc2Cl)c1C(=O)Nc1cc(S(=O)(=O)N2CCCCC2)ccc1O	none (no result: KCNK9 block, KCNQ1 block, KCNQ1 pot, hERG protect)
N#Cc1ccc(-c2nc3ccccc3c(=O)n2O)cc1	none
CCC(C(=O)NCCc1c[nH]c2ccc(C)cc12)c1ccccc1 (stereo not drawn)	KCNK9 block -7.75, KCNK3 inh -8.81 | KCNK3 inh conf 110.0 | KCNK3 uninduced inactive
COc1ccccc1CNC(=O)C(Cc1ccccc1)NC(=O)c1ccccc1 (stereo not drawn)	none (no result: KCNK9 block, KCNQ1 block, KCNQ1 pot, hERG protect)
COc1cccc(CN(C)C(=O)c2ccccc2Sc2ccccc2C#N)c1OC	KCNK3 inh -8.7 | KCNK3 inh conf 98 | KCNK3 uninduced inactive
CCOC(=O)CN=C/C(C(=O)Nc1nccs1)=C(/C)O	none
CCCCCN(C(=O)CCC(=O)OCCOc1ccccc1Cl)c1c(N)n(CCCC)c(=O)[nH]c1=O	none
